Test results taken from ChEMBL document CHEMBL3091412, “Discovery of an irreversible HCV NS5B polymerase inhibitor” (Bioorg Med Chem Lett, 2013).

Columns and labels:
Cytochrome P450 3A4 [1] = biological target: T1, Cytochrome P450 3A4 (Homo sapiens, UniProt P08684); test: Inhibition of CYP3A4 in human liver microsomes measured after concurrent incubation; assay type: ADME
Outline: (§1)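 Human liver microsomes; CYP inhibition measured with compound added concurrently or after pre-incubation; concentration inhibiting 50% of enzyme activity determined.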

[2] = AUC in fed cynomolgus monkey at 30 mg/kg, po; assay type: ADME, organism-based, Macaca fascicularis; set-up: dose 30 mg/kg, route oral; conditions: plasma
Outline: (§2)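 Given orally as crystalline sodium salt to fed male Sprague Dawley rats (30–500 mg/kg) or fed male Cynomolgus monkeys (10–100 mg/kg) to assess dose exposure; plasma AUC and Cmax determined.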

Salmonella typhimurium [3] = test: Induction of mutagenicity in Salmonella Typhimurium TA 100 by mini-Ames assay; assay type: toxicity, organism-based; conditions: salmonella enterica subsp. enterica serovar typhimurium
Outline: (§3)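 Mini-Ames mutagenicity test against Salmonella strains TA 97a, TA 100 and TA 102.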

Salmonella typhimurium [4] = test: Induction of mutagenicity in Salmonella Typhimurium TA 97a by mini-Ames assay; assay type: toxicity, organism-based; conditions: salmonella enterica subsp. enterica serovar typhimurium; outline: as §3
[5] = Irreversible inhibition of HCV1b NS5B delta21 polymerase by radiolabeled nucleotide incorporation assay; set-up: species or system Hepatitis C virus subtype 1b
[6] = Cmax in fed cynomolgus monkey at 10 mg/kg, po; assay type: ADME, organism-based, Macaca fascicularis; set-up: dose 10 mg/kg, route oral; conditions: in vivo; outline: as §2
[7] = AUC in fed Sprague-Dawley rat at 30 mg/kg, po; assay type: ADME, organism-based; set-up: dose 30 mg/kg, route oral; conditions: plasma; outline: as §2
Salmonella typhimurium [8] = test: Induction of mutagenicity in Salmonella Typhimurium TA 102 by mini-Ames assay; assay type: toxicity, organism-based; conditions: salmonella enterica subsp. enterica serovar typhimurium; outline: as §3
[9] = AUC in fed Sprague-Dawley rat at 500 mg/kg, po; assay type: ADME, organism-based; set-up: dose 500 mg/kg, route oral; conditions: plasma; outline: as §2
hERG (KCNH2) = hERG (KCNH2) (Homo sapiens, UniProt Q12809); test: Inhibition of human ERG at 2 uM by voltage clamp assay
Cytochrome P450 2C8 [10] = biological target: T2, Cytochrome P450 2C8 (Homo sapiens, UniProt P10632); test: Inhibition of CYP2C8 in human liver microsomes measured after compound pre-incubation; assay type: ADME; outline: as §1
T2 sequence (P10632 whole entry): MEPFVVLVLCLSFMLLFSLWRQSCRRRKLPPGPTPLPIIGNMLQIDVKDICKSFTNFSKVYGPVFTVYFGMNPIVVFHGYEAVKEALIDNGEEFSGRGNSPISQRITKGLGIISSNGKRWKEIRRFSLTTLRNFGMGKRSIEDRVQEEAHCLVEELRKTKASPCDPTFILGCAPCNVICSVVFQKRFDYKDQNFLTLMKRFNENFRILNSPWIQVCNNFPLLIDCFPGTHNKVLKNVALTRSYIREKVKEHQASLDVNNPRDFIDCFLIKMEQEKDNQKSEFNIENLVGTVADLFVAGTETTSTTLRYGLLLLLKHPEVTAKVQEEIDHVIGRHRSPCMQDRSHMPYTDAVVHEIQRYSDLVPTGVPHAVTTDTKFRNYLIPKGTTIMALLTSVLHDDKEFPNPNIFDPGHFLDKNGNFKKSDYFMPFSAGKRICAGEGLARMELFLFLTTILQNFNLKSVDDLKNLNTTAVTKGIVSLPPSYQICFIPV

[11] = Cmax in fed Sprague-Dawley rat at 100 mg/kg, po; assay type: ADME, organism-based; set-up: dose 100 mg/kg, route oral; conditions: in vivo; outline: as §2
[12] = Cmax in fed cynomolgus monkey at 30 mg/kg, po; assay type: ADME, organism-based, Macaca fascicularis; set-up: dose 30 mg/kg, route oral; conditions: in vivo; outline: as §2
Hepatitis C virus = test: Antiviral activity against HCV Con1 in eplicon cells after 3 days by RT-PCR analysis; assay type: functional, organism-based, Hepacivirus hominis; conditions: isolate Con1, 72 h
Outline: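 HCV 1b-Con1 replicon cells seeded at 5000 cells/well one day before treatment; inhibitor in DMSO added as 10 serial twofold dilutions in duplicate (final 0.5% DMSO, 5% FBS). Harvested 3 days post dosing; replicon RNA quantified by real-time RT-PCR (Taqman), GAPDH RNA as endogenous control; EC50 calculated.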

Cytochrome P450 3A4 [13] = biological target: T1, Cytochrome P450 3A4; test: Inhibition of CYP3A4 in human liver microsomes measured after compound pre-incubation; assay type: ADME; outline: as §1
Cytochrome P450 2C8 [14] = biological target: T2, Cytochrome P450 2C8; test: Inhibition of CYP2C8 in human liver microsomes measured after concurrent incubation; assay type: ADME; outline: as §1
Cytochrome P450 2C19 = Cytochrome P450 2C19 (Homo sapiens, UniProt P33261); test: Inhibition of […] in human liver microsomes measured after compound pre-incubation; assay type: ADME
[15] = Cmax in fed cynomolgus monkey at 100 mg/kg, po; assay type: ADME, organism-based, Macaca fascicularis; set-up: dose 100 mg/kg, route oral; conditions: in vivo; outline: as §2
Cytochrome P450 2D6 = Cytochrome P450 2D6 (Homo sapiens, UniProt P10635); test: Inhibition of CYP2D6 in human liver microsomes measured after concurrent incubation; assay type: ADME; outline: as §1
[16] = AUC in fed Sprague-Dawley rat at 250 mg/kg, po; assay type: ADME, organism-based; set-up: dose 250 mg/kg, route oral; conditions: plasma; outline: as §2
Cytochrome P450 2D4 [17] = biological target: T3, Cytochrome P450 2D4 (Rattus norvegicus, UniProt Q64680); test: Inhibition of rat CYP2D4 measured after compound pre-incubation; assay type: ADME
T3 sequence (Q64680 whole entry): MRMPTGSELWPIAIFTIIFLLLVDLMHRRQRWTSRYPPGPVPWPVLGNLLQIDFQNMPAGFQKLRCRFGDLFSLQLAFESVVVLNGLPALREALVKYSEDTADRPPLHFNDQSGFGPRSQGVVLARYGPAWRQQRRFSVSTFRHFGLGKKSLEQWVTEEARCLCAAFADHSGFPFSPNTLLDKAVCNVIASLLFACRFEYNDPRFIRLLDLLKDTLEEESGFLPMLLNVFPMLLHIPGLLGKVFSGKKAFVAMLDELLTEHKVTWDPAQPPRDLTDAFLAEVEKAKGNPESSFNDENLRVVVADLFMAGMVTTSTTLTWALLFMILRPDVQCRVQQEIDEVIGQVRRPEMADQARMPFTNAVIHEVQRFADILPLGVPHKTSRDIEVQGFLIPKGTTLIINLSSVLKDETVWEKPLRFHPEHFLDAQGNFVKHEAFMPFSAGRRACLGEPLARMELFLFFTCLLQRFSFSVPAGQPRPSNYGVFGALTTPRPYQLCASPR

Cytochrome P450 2D4 [18] = biological target: T3, Cytochrome P450 2D4; test: Inhibition of rat CYP2D4 measured after concurrent incubation; assay type: ADME
Cytochrome P450 2C9 [19] = biological target: T4, Cytochrome P450 2C9 (Homo sapiens, UniProt P11712); test: Inhibition of CYP2C9 in human liver microsomes measured after compound pre-incubation; assay type: ADME; outline: as §1
Rattus norvegicus = test: Toxicity in rat at 10 to 500 mg/kg measured up to 2 weeks; assay type: organism-based; set-up: dose 10-500 mg/kg; conditions: in vivo, 336 h
[20] = Cmax in fed Sprague-Dawley rat at 30 mg/kg, po; assay type: ADME, organism-based; set-up: dose 30 mg/kg, route oral; conditions: in vivo; outline: as §2
Cytochrome P450 2C9 [21] = biological target: T4, Cytochrome P450 2C9; test: Inhibition of CYP2C9 in human liver microsomes measured after concurrent incubation; assay type: ADME; outline: as §1
[22] = Drug excretion in cynomolgus monkey bile assessed as parent compound administered as single oral dose; assay type: ADME, Macaca fascicularis; conditions: read-out: Drug excretion
Outline: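 Radiolabeled [3H] compound given as single oral dose to monkey; bile and urine excretion and metabolites profiled, including parent fraction in bile and glutathione or sulfate conjugates.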

[23] = AUC in fed cynomolgus monkey at 100 mg/kg, po; assay type: ADME, organism-based, Macaca fascicularis; set-up: dose 100 mg/kg, route oral; conditions: plasma; outline: as §2

T1 sequence (P08684 whole entry): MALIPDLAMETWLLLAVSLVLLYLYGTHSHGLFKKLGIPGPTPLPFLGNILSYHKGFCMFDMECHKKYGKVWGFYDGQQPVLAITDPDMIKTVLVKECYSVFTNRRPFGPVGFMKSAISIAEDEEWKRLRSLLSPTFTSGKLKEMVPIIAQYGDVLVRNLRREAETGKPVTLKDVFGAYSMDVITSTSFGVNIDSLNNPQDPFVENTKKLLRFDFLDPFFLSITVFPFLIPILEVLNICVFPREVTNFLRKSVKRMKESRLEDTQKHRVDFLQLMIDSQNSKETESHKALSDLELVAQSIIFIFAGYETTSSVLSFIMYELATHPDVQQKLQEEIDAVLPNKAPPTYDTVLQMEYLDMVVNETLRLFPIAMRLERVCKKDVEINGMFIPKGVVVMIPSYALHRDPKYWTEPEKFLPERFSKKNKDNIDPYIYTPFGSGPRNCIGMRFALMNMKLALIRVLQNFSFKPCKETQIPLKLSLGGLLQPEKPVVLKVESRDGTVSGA
T4 sequence (P11712 whole entry): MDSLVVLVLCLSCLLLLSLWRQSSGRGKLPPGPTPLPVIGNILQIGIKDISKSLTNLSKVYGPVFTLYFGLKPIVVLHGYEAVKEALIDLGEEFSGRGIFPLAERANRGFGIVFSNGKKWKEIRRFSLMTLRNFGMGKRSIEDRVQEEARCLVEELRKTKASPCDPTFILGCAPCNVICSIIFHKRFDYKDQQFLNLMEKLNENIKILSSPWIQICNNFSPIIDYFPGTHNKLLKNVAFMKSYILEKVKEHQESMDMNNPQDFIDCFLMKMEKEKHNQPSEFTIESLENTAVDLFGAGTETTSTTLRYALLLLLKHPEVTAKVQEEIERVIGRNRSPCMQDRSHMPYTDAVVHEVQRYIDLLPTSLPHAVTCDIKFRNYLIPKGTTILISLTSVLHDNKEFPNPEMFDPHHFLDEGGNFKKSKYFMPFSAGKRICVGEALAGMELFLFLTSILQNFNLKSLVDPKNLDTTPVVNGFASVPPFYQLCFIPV
Sequence of hERG (KCNH2) (Q12809 whole entry): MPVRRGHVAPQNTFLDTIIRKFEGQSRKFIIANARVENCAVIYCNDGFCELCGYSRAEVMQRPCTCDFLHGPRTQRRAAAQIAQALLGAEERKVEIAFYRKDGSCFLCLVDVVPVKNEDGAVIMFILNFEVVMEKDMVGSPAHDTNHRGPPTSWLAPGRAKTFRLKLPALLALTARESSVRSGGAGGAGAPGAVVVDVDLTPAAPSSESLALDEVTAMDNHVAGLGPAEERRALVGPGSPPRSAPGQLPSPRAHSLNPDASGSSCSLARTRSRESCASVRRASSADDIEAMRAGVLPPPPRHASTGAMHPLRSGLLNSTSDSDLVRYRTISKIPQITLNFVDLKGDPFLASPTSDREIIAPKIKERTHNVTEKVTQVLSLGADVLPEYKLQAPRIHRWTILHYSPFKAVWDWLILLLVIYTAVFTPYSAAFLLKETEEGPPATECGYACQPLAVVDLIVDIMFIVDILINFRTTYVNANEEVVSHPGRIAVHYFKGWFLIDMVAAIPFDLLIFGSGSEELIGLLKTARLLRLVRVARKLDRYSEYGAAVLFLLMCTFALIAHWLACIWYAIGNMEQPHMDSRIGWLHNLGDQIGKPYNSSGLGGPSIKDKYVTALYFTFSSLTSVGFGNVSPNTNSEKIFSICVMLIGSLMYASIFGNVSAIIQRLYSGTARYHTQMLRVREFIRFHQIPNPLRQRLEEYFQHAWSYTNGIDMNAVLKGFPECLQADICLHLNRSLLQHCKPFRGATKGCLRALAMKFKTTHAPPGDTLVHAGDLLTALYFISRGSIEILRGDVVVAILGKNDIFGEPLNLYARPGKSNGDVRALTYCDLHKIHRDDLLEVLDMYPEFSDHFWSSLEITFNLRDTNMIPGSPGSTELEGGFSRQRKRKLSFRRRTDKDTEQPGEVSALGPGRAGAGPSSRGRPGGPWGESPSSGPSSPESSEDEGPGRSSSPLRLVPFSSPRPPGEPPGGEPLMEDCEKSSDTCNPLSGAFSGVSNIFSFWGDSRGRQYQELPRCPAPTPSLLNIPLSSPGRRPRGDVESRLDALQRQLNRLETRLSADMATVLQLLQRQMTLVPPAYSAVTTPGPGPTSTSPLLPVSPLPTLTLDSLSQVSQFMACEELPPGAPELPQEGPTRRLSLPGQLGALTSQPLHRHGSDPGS
Sequence of Cytochrome P450 2D6 (P10635 whole entry): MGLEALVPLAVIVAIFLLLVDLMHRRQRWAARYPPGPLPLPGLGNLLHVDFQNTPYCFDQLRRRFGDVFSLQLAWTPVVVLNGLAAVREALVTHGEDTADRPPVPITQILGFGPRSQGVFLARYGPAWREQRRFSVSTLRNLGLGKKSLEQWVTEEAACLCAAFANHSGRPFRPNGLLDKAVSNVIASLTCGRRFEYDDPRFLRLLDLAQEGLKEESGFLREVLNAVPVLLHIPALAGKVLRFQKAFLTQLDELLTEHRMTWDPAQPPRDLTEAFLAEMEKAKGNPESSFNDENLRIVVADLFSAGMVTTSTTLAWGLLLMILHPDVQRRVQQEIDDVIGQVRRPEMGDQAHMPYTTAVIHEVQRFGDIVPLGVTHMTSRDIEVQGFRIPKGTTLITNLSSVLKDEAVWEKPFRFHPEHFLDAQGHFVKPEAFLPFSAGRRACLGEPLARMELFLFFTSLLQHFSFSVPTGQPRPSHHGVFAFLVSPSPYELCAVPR
Sequence of Cytochrome P450 2C19 (P33261 whole entry): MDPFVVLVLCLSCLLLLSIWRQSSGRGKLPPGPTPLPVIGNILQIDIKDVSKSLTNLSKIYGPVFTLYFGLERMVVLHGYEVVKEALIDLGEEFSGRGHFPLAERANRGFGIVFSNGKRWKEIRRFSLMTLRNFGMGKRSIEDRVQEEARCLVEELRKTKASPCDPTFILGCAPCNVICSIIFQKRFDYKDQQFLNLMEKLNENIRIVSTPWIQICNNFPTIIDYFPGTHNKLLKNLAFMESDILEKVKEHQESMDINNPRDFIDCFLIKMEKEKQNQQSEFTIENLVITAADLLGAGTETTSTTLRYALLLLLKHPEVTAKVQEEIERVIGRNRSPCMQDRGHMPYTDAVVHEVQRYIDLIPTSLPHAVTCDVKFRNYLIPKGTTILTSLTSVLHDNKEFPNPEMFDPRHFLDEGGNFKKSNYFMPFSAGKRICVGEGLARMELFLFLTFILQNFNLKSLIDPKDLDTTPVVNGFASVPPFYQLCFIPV

## Cc1cc2c(-c3ccc[nH]c3=O)c(C(=O)O)n(Cc3cc4ccccc4nc3Cl)c2cc1F
Cytochrome P450 3A4 [1]
  IC50: > 50 µM
[2]
  AUC: 15 µM·h
Salmonella typhimurium [3]
  Activity: Non-toxic
Salmonella typhimurium [4]
  Activity: Non-toxic
[5]
  IC50: 0.013 µM
[6]
  Cmax: 900 nM
[7]
  AUC: 176 µM·h
Salmonella typhimurium [8]
  Activity: Non-toxic
[9]
  AUC: 1040 µM·h
hERG (KCNH2)
  inhibition at 2 µM: 6%
Cytochrome P450 2C8 [10]
  IC50: 30 µM
[11]
  Cmax: 32000 nM
[12]
  Cmax: 1300 nM
Hepatitis C virus
  EC50: 0.003 µM
Cytochrome P450 3A4 [13]
  IC50: > 50 µM
Cytochrome P450 2C8 [14]
  IC50: 21 µM
Cytochrome P450 2C19
  IC50: > 50 µM
[15]
  Cmax: 2000 nM
Cytochrome P450 2D6
  IC50: > 50 µM
[16]
  AUC: 1090 µM·h
Cytochrome P450 2D4 [17]
  IC50: > 50 µM
Cytochrome P450 2D4 [18]
  IC50: > 50 µM
Cytochrome P450 2C9 [19]
  IC50: > 50 µM
Rattus norvegicus
  Activity: Non-toxic
[20]
  Cmax: 21000 nM
Cytochrome P450 2C9 [21]
  IC50: > 50 µM
[22]
  dose excreted: 81%
[23]
  AUC: 17 µM·h
